Converted amounts (≈) assume the structure as drawn. A value given as a limit tells only on which side of the number the result lay.

Assay in all cases: Minimum inhibitory concentration, broth microdilution
What all share (format): cell-based
On the technique in general: Dilution methods test growth across graded concentrations, often in twofold steps.

Assay [1] relates to Escherichia coli ATCC 2452. Conditions: ATCC2452, read-out: Minimum inhibitory concentration. The method in brief: (§1)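 Broth microdilution per CLSI: test agents serially diluted across plates. Inoculum set to 0.5 McFarland, diluted in cation-adjusted Mueller Hinton broth to ~5 × 10^5 CFU/ml, then incubated aerobically at 37°C for 16 to 18 h. Gentamicin and imipenem were run as control antibiotics.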

Assay [2] relates to Escherichia coli ATCC 2469. Conditions: ATCC2469, read-out: Minimum inhibitory concentration. The procedure, abridged: as §1
Assay [3] concerns Klebsiella pneumoniae NR-41920. Conditions: NR41920, read-out: Minimum inhibitory concentration. The procedure, abridged: as §1
Assay [4] concerns Pseudomonas aeruginosa NR-50573. As to conditions: NR50573, read-out: Minimum inhibitory concentration. The procedure, abridged:
as §1

`C[C@@H](O)[C@H]1C(=O)N2C(C(=O)O)=C(SCCN=CN)C[C@H]12` [Imipenem]: the MIC in assay [1] worked out at 16 µg/mL (≈ 53.4 µM); in assay [2], 16 µg/mL (≈ 53.4 µM); in assay [3], 8 µg/mL (≈ 26.7 µM); in assay [4], 1 µg/mL (≈ 3.34 µM).
Take `CNC(C)C1CCC(N)C(OC2C(N)CC(N)C(OC3OCC(C)(O)C(NC)C3O)C2O)O1` (centres unmarked) [Gentamicin]: the MIC was > 64 µg/mL in assay [1], > 64 µg/mL in assay [2], 64 µg/mL (≈ 134 µM) in assay [3] and 1 µg/mL (≈ 2.09 µM) in assay [4].
